Key:
Format in all cases: functional
[1] = Growth inhibition of human EKVX cells after 48 hrs
Method in brief: (§1)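 NCI-60 human tumour cell line panel screen run at the US National Cancer Institute under its standard cytotoxicity protocol. It covers leukaemia, NSCLC, colon, CNS, melanoma, ovarian, renal, prostate and breast lines. An initial single-dose test was followed by five-dose testing with 48 h compound exposure.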

DU-145 = assay: Growth inhibition of human DU145 cells after 48 hrs; settings: DU-145, 48 h; method in brief: as §1
[2] = Growth inhibition of human HCT15 cells after 48 hrs; settings: HCT-15, 48 h; method in brief: as §1
[3] = Growth inhibition of human HOP92 cells after 48 hrs; settings: HOP-92, 48 h; method in brief: as §1
[4] = Growth inhibition of human MOLT4 cells after 48 hrs; settings: MOLT-4, 48 h; method in brief: as §1
A498 = assay: Growth inhibition of human A498 cells after 48 hrs; settings: A498, 48 h; method in brief: as §1
SNB-75 = assay: Growth inhibition of human SNB75 cells after 48 hrs; settings: SNB-75, 48 h
Method in brief: (§2)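 Run by the NCI 58-cell-line screen under its standard cytotoxicity protocol. Compounds were first tested at a single dose, then at five doses. Cells were exposed to compound for 48 h.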

[5] = Growth inhibition of human SF295 cells after 48 hrs; settings: SF-295, 48 h; method in brief: as §1
[6] = Growth inhibition of human OVCAR3 cells after 48 hrs; settings: OVCAR-3, 48 h; method in brief: as §1
HL-60(TB) = assay: Growth inhibition of human HL-60(TB) cells after 48 hrs; settings: HL-60, 48 h; method in brief: as §1
[7] = Growth inhibition of human LOXIMVI cells after 48 hrs; settings: LOX IMVI; method in brief: as §1
SW-620 = assay: Growth inhibition of human SW620 cells after 48 hrs; settings: SW-620, 48 h; method in brief: as §2
Klebsiella pneumoniae = assay: Antimicrobial activity against Klebsiella pneumoniae assessed as inhibition at 20 ug/6 mm disk after 1 to 2 days by agar diffusion assay
Method in brief: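 Standard agar diffusion: 6-mm paper disks loaded with 20 µg of compound were placed on inoculated plates. Inhibition-zone diameter (mm) was read after 1 and 2 days of growth.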

KM12 = assay: Growth inhibition of human KM12 cells after 48 hrs; settings: KM12, 48 h; method in brief: as §1
K562 = assay: Growth inhibition of human K562 cells after 48 hrs; settings: K562, 48 h; method in brief: as §1
[8] = read-out: pLC50 (the source's name) (converted)

With `COc1ccc(N(CC(=O)NCCC[Te]c2ccccc2)C(=O)CNC(=O)OC(C)(C)C)cc1` the GI50 [1] was 0.324 µM, the CC50 [1, 8] was > 100 µM and the TGI ([1]; read-out: pTGI (converted)) was 2.34 µM. The GI50 (DU-145) was 2.88 µM, the LC50 (DU-145) was 30.9 µM and the TGI (DU-145; read-out: pTGI (converted)) was 7.59 µM. For the same compound, the GI50 [2] was 3.16 µM, the CC50 [2, 8] was 93.3 µM and the TGI ([2]; read-out: pTGI (converted)) was 10.5 µM. For the same compound, the GI50 [3] was 2.95 µM, the CC50 [3, 8] was 66.1 µM and the TGI ([3]; read-out: pTGI (converted)) was 4.9 µM. For the same compound, the GI50 [4] was 3.09 µM, the CC50 [4, 8] was > 100 µM and the TGI ([4]; read-out: pTGI (converted)) was 10 µM. It also gave a GI50 (A498) of 2.29 µM, an LC50 (A498) of 33.9 µM and a TGI (A498; read-out: pTGI (converted)) of 5.37 µM. For the same compound, the GI50 (SNB-75) was 6.61 µM, the CC50 (SNB-75; [8]) was 36.3 µM and the TGI (SNB-75; read-out: pTGI (converted)) was 7.41 µM. For the same compound, the GI50 [5] was 1.29 µM, the CC50 [5, 8] was > 100 µM and the TGI ([5]; read-out: pTGI (converted)) was 4.07 µM. It also gave a GI50 [6] of 3.02 µM, a CC50 [6, 8] of 100 µM and a TGI ([6]; read-out: pTGI (converted)) of 7.94 µM. For the same compound, the GI50 (HL-60(TB)) was 2.09 µM, the CC50 (HL-60(TB); [8]) was > 100 µM and the TGI (HL-60(TB); read-out: pTGI (converted)) was 5.62 µM. The GI50 [7] was 2.34 µM, the LC50 [7] was 34.7 µM and the TGI ([7]; read-out: pTGI (converted)) was 5.75 µM. For the same compound, the GI50 (SW-620) was 3.47 µM, the CC50 (SW-620; [8]) was > 100 µM and the TGI (SW-620; read-out: pTGI (converted)) was 14.5 µM. For the same compound, the “diameter of the inhibition zone (DIZ)” value (Klebsiella pneumoniae) was 12 mm, the GI50 (KM12) was 3.31 µM and the CC50 (KM12; [8]) was 43.7 µM. The TGI (KM12; read-out: pTGI (converted)) was 11.5 µM, the GI50 (K562) was 5.5 µM and the CC50 (K562; [8]) was > 100 µM. The TGI (K562; read-out: pTGI (converted)) was > 100 µM.

From ChEMBL document CHEMBL3351600, “Sulfur, selenium and tellurium pseudopeptides: synthesis and biological evaluation” (Bioorg Med Chem, 2014)
